Compound activity (PubChem)
Compounds with a hit are over-represented: about 2.2% of the library has one in this group of screens.
Wee1 stabilizer: human Wee1 degradation inhibition, primary screen; HeLa Luc-Wee1K328M stability, luciferase luminescence; 100% = proteasome inhibitor MG132 effect; P30291; reporter increase, % at 5 µM; hit rate 1.2% among 220,000;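 active = activation above the mean of all tested compounds plus 3 SD, set per screening run, cut at about 8.8% in these data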;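 note: cells exposed to compound for 20 h before luminescence read; 0% = DMSO alone and 100% = MG132 at 30 µM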
Thrombin inh: blocks human thrombin protease activity; inhibition, % at 5 µM; P00734; alpha-thrombin, Boc-VPR-AMC fluorogenic substrate cleavage; hit rate 0.26% among 220,000;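 active = inhibition at or above 40%; inactive = inhibition below 40%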;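 note: 0% = enzyme with no compound and 100% = wells without enzyme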
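System – human alpha-thrombin protein · Reagent – Boc-VPR-AMC substrate, 15 µM final · Compound – 5 µM single dose in 0.2% DMSO · Schedule – reaction at room temperature · Technique – AMC fluorescence at 355 nm excitation and 460 nm emission · Read-out basis – % inhibition relative to enzyme controls and enzyme-free blanks · Control set – no-compound enzyme wells and no-enzyme blanks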
hK5 inh: blocks human kallikrein 5 protease activity; AID 873; recombinant hK5, fluorogenic AMC substrate cleavage; inhibition, % at 5 µM; hit rate 0.59% among 210,000; Q9Y337;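 active = inhibition of 40% or more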;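 note: 0% = enzyme controls without compound and 100% = no-enzyme blanks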
FXIIa inh 1536: blocks human coagulation factor XIIa protease activity | purified FXIIa, Boc-QGR-AMC fluorogenic substrate, 2 h | AID 800 | inhibition, % at 5 µM | P00748 | hit rate 0.3% among 220,000; in the data active = inhibition above about 40%;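 note: 0% = enzyme with no compound and 100% = blank without enzyme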
Target sequence (P00748 20-372 limits assumed): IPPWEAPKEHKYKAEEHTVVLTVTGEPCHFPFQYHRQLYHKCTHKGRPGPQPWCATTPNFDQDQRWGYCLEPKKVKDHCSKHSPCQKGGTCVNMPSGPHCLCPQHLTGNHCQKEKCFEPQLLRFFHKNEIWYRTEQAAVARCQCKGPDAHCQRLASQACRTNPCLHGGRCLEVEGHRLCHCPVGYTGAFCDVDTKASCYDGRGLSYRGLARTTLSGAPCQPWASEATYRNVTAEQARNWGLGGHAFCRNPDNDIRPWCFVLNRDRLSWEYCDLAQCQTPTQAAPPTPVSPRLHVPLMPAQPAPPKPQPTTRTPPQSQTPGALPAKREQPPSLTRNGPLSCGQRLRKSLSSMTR
Target sequence (P00748 373-615 limits assumed): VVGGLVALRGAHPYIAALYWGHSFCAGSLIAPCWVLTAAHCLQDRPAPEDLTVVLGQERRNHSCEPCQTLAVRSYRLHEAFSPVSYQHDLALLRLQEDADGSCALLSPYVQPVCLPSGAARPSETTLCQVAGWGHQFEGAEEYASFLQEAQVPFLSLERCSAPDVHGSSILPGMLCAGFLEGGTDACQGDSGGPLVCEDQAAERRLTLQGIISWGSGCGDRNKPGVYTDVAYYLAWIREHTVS
FXIa inh: blocks human coagulation factor XIa protease activity. P03951. purified FXIa, Boc-Glu-Ala-Arg-AMC fluorogenic substrate. hit rate 0.14% among 220,000. inhibition, % at 5 µM. AID 798;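 active = inhibition of at least 40%; inactive = inhibition below 40%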;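 note: fluorescence of freed AMC excited at 355 nm; 0% = enzyme without compound and 100% = no enzyme blank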
* hit, by the source's call; nt = no result shown.

SMILES | Wee1 stabilizer | Thrombin inh | hK5 inh | FXIIa inh 1536 | FXIa inh
CC(C)(C)c1ccc(C(CC(=O)O)NC(=O)CSc2ccccc2)cc1 (stereo not given) | 0 | 3 | -12 | 1 | -6
O=C(CCC(=O)Nc1ccccc1)NNC(=O)COc1ccccc1 | -3 | -10 | -19 | 20 | 19
O=C(O)CCC(=O)CCC(=O)c1ccc(Cl)cc1 | -2 | 14 | 44* | 33 | 9
COc1ccc(NC(=O)/C(Cl)=C(/Cl)S(=O)Cc2ccc(Cl)cc2)cn1 (stereo not given) | 13* | -9 | 8 | 8 | -2
CC(C)c1nc(SCC(=O)Nc2cccc(S(N)(=O)=O)c2)n[nH]1 | 10* | -16 | -2 | -13 | -9
CC1CC(=O)Nc2ccccc2N1C(=O)Nc1ccc(F)cc1 (stereo not given) | 0 | 10 | 55* | 11 | 27
N#Cc1c[nH]n2c(=O)c3c(nc12)CCC3 | 4 | -4 | -5 | 2 | -4
O=C1COc2ccc(C(=O)COC(=O)Cc3ccsc3)cc2N1 | 10* | -6 | -6 | 6 | -4
Cn1c(SCC(=O)c2ccc3c(c2)NC(=O)CO3)nc2ccccc21 | -1 | 53* | 38 | 22 | 25
CCn1c(COc2ccccc2OC)nnc1SCC#N | 10* | -7 | -1 | -4 | -1
CCc1nnc(NC(=O)CSc2ncc(-c3ccccc3)[nH]2)s1 | 5 | 12 | 63* | -1 | 10
Cc1nnc(NC(=O)c2c(F)c(F)c(F)c(F)c2F)s1 | -2 | 17 | 33 | 50* | 11
C=CCNC(=O)c1c(Cl)nc(C)c([N+](=O)[O-])c1C | 0 | 16 | 21 | 11 | 21
C=CCSc1nc(C)cc(C(=O)OCC)c1C#N | -4 | -7 | -2 | 1 | 1
COc1ccc(N(C(C)C(=O)NC2CCCCCC2)S(C)(=O)=O)cc1 (stereo not given) | -4 | 28 | 62* | 13 | 3
COC(=O)CSc1nnc(-c2sc3cc(OC)ccc3c2Cl)n1C | -1 | 0 | 3 | 48* | 23
Cc1ccc(S(=O)(=O)n2nc(C)cc2C)cc1 | -1 | 27 | 43* | 1 | 1
COC(=O)c1ccccc1NC(=O)c1c(O)c2c([nH]c1=O)CCCC2 | -2 | -9 | 7 | 0 | -5
NS(=O)(=O)c1ccc(NC(=O)Nc2ccc(Cl)cc2)cc1 | -1 | -1 | 44* | 6 | 0
O=C(O)COc1cccc2nsnc12 | -2 | 1 | -3 | 14 | 4
O=C(Cn1nnc(-c2cccc(C(F)(F)F)c2)n1)N1CCOCC1 | -2 | 33 | 51* | 17 | 23
C/C(=N/NC(=O)CNC(=O)Cc1ccc(Cl)cc1)c1ccco1 | 1 | -2 | 2 | 6 | 1
CCCCSc1nc2c(cc1C#N)CCC2 | 2 | 14 | 104* | 2 | 5
Cc1c(-n2cc(C(=O)c3ccccc3O)cc(C#N)c2=O)c(=O)n(-c2ccccc2)n1C | -2 | 16 | 65* | 26 | 18
COc1cc(NC2=CC(=O)CC(C)(C)C2)cc(OC)c1 | -3 | -5 | 0 | 20 | 17
SMILES | Wee1 stabilizer | Thrombin inh | hK5 inh | FXIIa inh 1536 | FXIa inh
C=CCc1cc(/C=C/c2nc(O)c([N+](=O)[O-])c(=O)[nH]2)cc(OC)c1O | 9.0* | -4 | -9 | 3 | 7
O=C(CN1CCN(Cc2cccc(Cl)c2)C1=O)NCc1cccs1 | 2 | 3 | -6 | 9 | -5
C=CCNC(=O)c1c(Cl)cnn1-c1ccc(C)cc1 | 9.2* | 0 | nt | 7 | 2
NS(=O)(=O)c1cccc(NC(=O)COC(=O)c2cc(-c3ccc(Cl)cc3)nc3ccccc23)c1 | 9.0* | -13 | -8 | 10 | 2
COc1cc(OC)cc(C(=O)NCCC(=O)NCCc2ccc(OC)c(OC)c2)c1 | 0 | -6 | -24 | 1 | -6
CCOC(=O)c1c(C)[nH]c(C)c1C(=O)CN1C(=O)NC2(CCC(C)CC2)C1=O (stereo not given) | -2 | -1 | -8 | 8 | -2
O=C(CCC(=O)OCc1ccc(C(=O)Oc2ccc(Cl)cc2)cc1)Nc1ccccc1 | 0 | 12 | 52* | 35 | 1
O=C(CSc1nnc(Cn2nnc(-c3ccccc3)n2)n1-c1ccccc1)Nc1ccc(F)cc1 | 0 | 69* | 85* | 6 | 9
COC(=O)c1[nH]c2cccc(OC)c2c1NC(=O)CN1CCN(c2cccc(OC)c2)C(C)C1 (stereo not given) | 3 | 3 | 125* | -1 | -4
CCOc1ccccc1N1CCN(CC(=O)NCCc2ccc(S(N)(=O)=O)cc2)CC1 | -3 | -13 | 1 | 3 | -2
O=C(Oc1cccc(Nc2ncnc3ccccc23)c1)c1ccccc1Cl | 5 | 3 | 1 | 15 | -1
COc1ccc(C2c3c(-c4ccccc4O)n[nH]c3C(=O)N2Cc2ccco2)cc1OC (stereo not given) | 2 | -1 | 0 | 11 | 0
CCCSc1nnc(NC(=O)Nc2ccc(F)cc2)s1 | 3 | 0 | -2 | 17 | 8
O=c1[nH]c(SCc2ccccc2F)nc2ccccc12 | 0 | -7 | -2 | 1 | -4
Nc1ccccc1C(=O)N1CCCC1 | 0 | 0 | nt | 13 | 1
CC(=O)c1cc(C(=O)N2CCc3c([nH]c4ccccc34)C2CC(C)C)[nH]n1 (stereo not given) | 0 | -3 | nt | 6 | -2
CC(C)Oc1ccc(CNC(=S)N/N=C/c2ccc([N+](=O)[O-])cc2)cc1 | 0 | -8 | -12 | 53* | -4
CS(=O)(=O)c1ccc2nc(NC(=O)C3COc4ccccc4O3)sc2c1 (stereo not given) | 0 | 18 | 156* | 17 | 3
CCCN1C=CC(=CC=C(C#N)C#N)C=C1 | 3 | 4 | 67* | 22 | 20
Cc1ccc2nsnc2c1S(=O)(=O)NCCc1c(C)[nH]c2ccc(F)cc12 | -1 | 0 | -6 | 14 | 5
COc1cccc(-c2nc(CCl)cs2)c1 | 0 | -3 | 0 | 5 | 0
CC(C)(C)c1ccc(Cn2nnc3c(=O)[nH]c(C4CCN(C(=O)Cc5cccs5)CC4)nc32)cc1 | -3 | 9 | 118* | 15 | 16
COc1cc(NC(=O)COC(=O)/C=C/c2ccc(OC)c(OC)c2)cc(OC)c1 | 1 | -1 | -4 | 8 | -3
O=C(c1ccco1)N1N=C2CCCCCC2C1(O)C(F)(F)F (stereo not given) | 11* | 2 | 3 | 6 | -2
Cc1cc2ncc(C(=O)Nc3ccsc3C(=O)O)c(C)n2n1 | 1 | 1 | -8 | 2 | 0
CCSC1=NC2(CCCCC2)Nc2sc3c(c21)CCCC3 | 2 | -6 | -6 | 19 | 5
